Assay results collected from several papers.
Target: Fibroblast growth factor receptor 4 (FGFR4, Homo sapiens, UniProt P22455)

CNC(=O)c1cc(Oc2ccc(NC(=O)Nc3ccc(Cl)c(C(F)(F)F)c3)cc2)ccn1
inhibition (enzyme activity; inhibitor; 10 µM): 47%

CC(C)(O)[C@H]1CC[C@H](Nc2ccc3ncc(-c4cccc(C(F)(F)F)c4)n3n2)CC1
remaining activity (enzyme activity; inhibitor; 1 µM): 108%

CC(C)(O)c1cncc(-c2nc3ccc(F)cc3n2C2CC2)c1
remaining binding (cell-free assay; competition with immobilised ligand; 1 µM): 100%

Cc1ccc(C(=O)NCc2ccsc2)cc1C#Cc1cn(C(C)C)c2ncnc(N)c12
activity vs control (enzyme activity; inhibitor; 1 µM): 99%

O=C(N1CCS(=O)(=O)CC1)N1C[C@H](c2ccc(OC(F)(F)F)cc2)C[C@H](c2nc(C3CC3)no2)C1
remaining binding (cell-free assay; competition with immobilised ligand; 1 µM): 100%

CC/C(=N\NC(=O)NCc1cccc(O)c1)c1ccc(O)c(C)c1O
inhibition (enzyme activity; inhibitor; 0.1 µM): 3.3%

CS(=O)(=O)N1CCCC(NC(=O)[C@H](CCC2CCCCC2)NC(=O)c2ccc(CNC(=O)c3cnc4ccccn34)cc2)C1 (some centres unmarked)
remaining binding (cell-free assay; competition with immobilised ligand; 0.1 µM): 100%

CCN(CC)CCNC(=O)c1c(C)[nH]c(/C=C2\C(=O)Nc3ccc(F)cc32)c1C
inhibition (enzyme activity; inhibitor; 0.3 µM): -11%

O=C1Nc2ccc(Cl)cc2C1=Cc1cc(Cl)c(O)c(Cl)c1
remaining signal (cell-free assay; 0.5 µM): 98%

Cn1nc(C(=O)NCc2ccc(C(=O)O)cc2)cc1-c1ccc2[nH]ccc2c1
remaining binding (cell-free assay; competition with immobilised ligand; 0.1 µM): 100%

O=C1NC(=O)c2cc(Nc3ccc(F)cc3)c(Nc3ccc(F)cc3)cc21
remaining signal (cell-free assay; 0.5 µM): 95.5%

O=C(Nc1cnn(-c2csc(C(=O)NC3COC3)c2)c1)Nc1ccccc1Cl
remaining activity (enzyme activity; inhibitor; 5 µM): 88.2%

C=CC(=O)Nc1cc(Nc2nccc(Nc3cc(Cl)c(F)cc3C(C)(C)O)n2)c(OC)cc1N1CC[C@@H](N(C)C)C1
inhibition (enzyme activity; inhibitor; 1 µM): 2%

CN(C)CC#Cc1ccc(OCCCc2sc(N3CCc4cccc(C(=O)Nc5nc6ccccc6s5)c4C3)nc2C(=O)O)c(F)c1
remaining binding (cell-free assay; competition with immobilised ligand; 1 µM): 100%

COc1ccc(COc2ccc(Cc3cnc(N)nc3N)cc2OC)cc1
remaining signal (cell-free assay; 0.5 µM): 99.7%

CNc1cccc2cc(C(=O)Nc3ccc(C(=O)O)cc3)c(=O)[nH]c12
inhibition (enzyme activity; inhibitor; 10 µM): 2.6%

CCCOc1ccc(OC)c(F)c1C(=O)c1ccc(C(=O)N[C@@H]2CNC[C@H]2NC(=O)c2ccc3[nH]ncc3c2)cc1
remaining activity (enzyme activity; inhibitor; 10 µM): 75%

COc1cc(Cl)c(C(=O)N[C@@H](CN[C@H]2CC[C@@H](N)CC2)Cc2ccc(C#N)cc2)cc1-c1ccc(CN[C@H](C)c2ccc(C)cc2)o1
remaining activity (enzyme activity; inhibitor; 1 µM): 96%

CC(C)(C)c1nc(-c2cccc(NS(=O)(=O)c3c(F)cccc3F)c2F)c(-c2ccnc(N)n2)s1
remaining activity (enzyme activity; inhibitor; radiometric; 1 µM): 93%

NS(=O)(=O)c1cc(NC(=O)C2(c3ccccc3Cl)CC2)ccc1Oc1cccc(Cl)c1
remaining binding (cell-free assay; competition with immobilised ligand; 1 µM): 100%

Cc1sc(C(=O)NC2COC2)cc1-n1cc(NC(=O)Nc2c(F)cccc2Cl)cn1
remaining activity (enzyme activity; inhibitor; 10 µM): 96.8%

CC(=O)N1CCC(c2ccc(C(=O)NC3=NCCN3)cc2C(F)(F)F)CC1
remaining binding (cell-free assay; competition with immobilised ligand; 1 µM): 88%

COc1cc2ncnc(Nc3ccc(Oc4ccccc4)cc3C)c2cc1OC
inhibition (enzyme activity; inhibitor; 1 µM): -3%
